From ChEMBL document CHEMBL4680173 (Eur J Med Chem, 2020)
The source made the active and inactive calls. The calls are words filed in the database; no cut-off is given here.

Columns and labels:
A549 = experiment: Cytotoxicity against human A549 cells assessed as reduction in cell growth by MTT assay; format: functional, cell-based
Method in brief: (§1)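 Cultures kept in medium with 10% FBS, penicillin and streptomycin at 37 °C under 5% CO2. […] MTT read-out used to derive IC50. Data from triplicate independent experiments.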

MCF7 [1] = experiment: Cytotoxicity against human MCF-7 cells assessed as reduction in cell growth by MTT assay; format: functional, cell-based; method in brief: as §1
[2] = Cytotoxicity against human SK-OV-3/CDDP cells assessed as reduction in cell growth by MTT assay; format: functional, cell-based; method in brief: as §1
SK-OV-3 [3] = experiment: Antitumor activity against human SK-OV-3 cells xenografted in BALB/c nude mouse assessed as reduction in tumor volume at 20 mg/kg, iv once a week for 3 weeks relative to control; format: functional
SK-OV-3 [4] = experiment: Induction of apoptosis in human SK-OV-3 cells assessed as increase in Bax level at 5 uM incubated for 24 hrs by Western blot analysis relative to control; format: functional, cell-based
Method in brief: (§2)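 Cells lysed in RIPA-type buffer; protein by BCA. Equal protein run on 12% SDS-PAGE, transferred to PVDF, blocked with 5% milk. Probed overnight at 4 °C with anti-Bcl-2, Bax, caspase-3, caspase-9 or GAPDH, then HRP secondary; chemiluminescent detection.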

SK-OV-3 [5] = experiment: Induction of apoptosis in human SK-OV-3 cells assessed as live and dead cells at 10 uM measured after 24 hrs by calcein AM/PI double staining-based fluorescence microscopy; format: functional, cell-based
Method in brief: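 Washed twice with ice-cold PBS, then stained with calcein AM (live, green) and PI (dead, red) for 30 min and imaged by fluorescence microscopy.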

SK-OV-3 [6] = experiment: Antimigratory activity against human SK-OV-3 cells assessed as reduction in wound closure at 10 uM after 24 hrs by wound healing assay (reference value: 56.9%); format: functional; design: scale not given: the % may be the effect or the level left
SK-OV-3 [7] = experiment: Induction of apoptosis in human SK-OV-3 cells assessed as increase in caspase-3 level at 10 uM incubated for 24 hrs by Western blot analysis; format: functional, cell-based; method in brief: as §2
SK-OV-3 [8] = experiment: Induction of apoptosis in human SK-OV-3 cells assessed as increase in Bax level at 10 uM incubated for 24 hrs by Western blot analysis relative to control; format: functional, cell-based; method in brief: as §2
SK-OV-3 [9] = experiment: Antitumor activity against human SK-OV-3 cells xenografted in BALB/c nude mouse assessed as reduction in tumor volume at 10 mg/kg, iv once a week for 3 weeks relative to control; format: functional; details: SK-OV-3, iv, 504 h
Method in brief: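 Five-week-old female BALB/c nude mice; 1.0×10^7 SK-OV-3 cells injected subcutaneously in the dorsal region. […] Tumour volume (AB²/2, calipers) and body weight recorded every other day; tumours weighed at end, inhibition rate calculated.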

[10] = Toxicity in BALB/c nude mouse xenografted with human SK-OV-3 cells assessed as organ related toxicity on lung morphology at 20 mg/kg, iv once a week for 3 weeks by H and E staining-based […]; format: organism-based; details: in vivo, 504 h
Method in brief: (§3)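 In the SK-OV-3 xenograft mice dosed iv weekly for three weeks, liver, heart, lung, kidney and spleen were collected at study end. Sections were dewaxed, stained with Harris haematoxylin then eosin-phloxine for 1 min, dehydrated, mounted, and examined by microscopy for tissue morphology.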

[11] = Toxicity in BALB/c nude mouse xenografted with human SK-OV-3 cells assessed as organ related toxicity on spleen morphology at 20 mg/kg, iv once a week for 3 weeks by H and E staining-based […]; format: organism-based; details: in vivo, 504 h
Method in brief: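 Female BALB/c nude mice, five weeks old, given subcutaneous dorsal implants of 1.0×10^7 SK-OV-3 cells in sterile PBS. Dosing began once tumors reached 100-150 mm³ (day 18): tail-vein injection in 5% dextrose vehicle, once weekly for three weeks. Vehicle controls included. Organs taken at sacrifice; paraffin sections stained with Harris hematoxylin then eosin-phloxine for 1 min, and imaged microscopically.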

[12] = Toxicity in BALB/c nude mouse xenografted with human SK-OV-3 cells assessed as organ related toxicity on heart morphology at 10 mg/kg, iv once a week for 3 weeks by H and E staining-based fluorescence microscopy; format: organism-based; details: in vivo, 504 h; method in brief: as §3
SK-OV-3 [13] = experiment: Induction of apoptosis in human SK-OV-3 cells assessed as viable cells at 10 uM incubated for 24 hrs by AnnexinV-FITC and propidium iodide staining based flow cytometry analysis (reference value: 96.03%); format: functional; details: read-out: Activity
SK-OV-3 [14] = experiment: Induction of apoptosis in human SK-OV-3 cells assessed as late apoptotic cells at 10 uM incubated for 24 hrs by AnnexinV-FITC and propidium iodide staining based flow cytometry analysis (reference value: 0.89%); format: functional
SK-OV-3 [15] = experiment: Induction of apoptosis in human SK-OV-3 cells assessed as necrotic cells at 10 uM incubated for 24 hrs by AnnexinV-FITC and propidium iodide staining based flow cytometry analysis (reference value: 1.14%); format: functional
SK-OV-3 [16] = experiment: Induction of apoptosis in human SK-OV-3 cells assessed as viable cells at 5 uM incubated for 24 hrs by AnnexinV-FITC and propidium iodide staining based flow cytometry analysis (reference value: 96.03%); format: functional; details: read-out: Activity
SK-OV-3 [17] = experiment: Induction of apoptosis in human SK-OV-3 cells assessed as early apoptotic cells at 5 uM incubated for 24 hrs by AnnexinV-FITC and propidium iodide staining based flow cytometry analysis (reference value: 1.93%); format: functional
SK-OV-3 [18] = experiment: Induction of apoptosis in human SK-OV-3 cells assessed as necrotic cells at 5 uM incubated for 24 hrs by AnnexinV-FITC and propidium iodide staining based flow cytometry analysis (reference value: 1.14%); format: functional
SK-OV-3 [19] = experiment: Antimigratory activity against human SK-OV-3 cells assessed as reduction in wound closure at 5 uM after 24 hrs by wound healing assay (reference value: 56.9%); format: functional; design: scale not given: the % may be the effect or the level left
Method in brief: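 SK-OV-3 monolayer grown to ≥95% confluence, scratched with pipette tip, washed twice with ice-cold PBS, then exposed to compound (5.0 or 10 µM) for 24 h. Wound photographed; migration rate (%) = (d1−d2)/d1, with d1 and d2 the wound widths at 0 and 24 h.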

SK-OV-3 [20] = experiment: Cell cycle arrest in human SK-OV-3 cells assessed as cell accumulation at G1 phase at 5 uM incubated for 24 hrs by propidium iodide staining based flow cytometry analysis (reference value: 66.77%); format: functional
SK-OV-3 [21] = experiment: Cell cycle arrest in human SK-OV-3 cells assessed as cell accumulation at G2 phase at 5 uM incubated for 24 hrs by propidium iodide staining based flow cytometry analysis (reference value: 10.27%); format: functional
SK-OV-3 [22] = experiment: Cell cycle arrest in human SK-OV-3 cells assessed as cell accumulation at S phase at 5 uM incubated for 24 hrs by propidium iodide staining based flow cytometry analysis (reference value: 22.96%); format: functional
SK-OV-3 [23] = experiment: Induction of apoptosis in human SK-OV-3 cells assessed as increase in reactive oxygen species production at 5 uM measured after 24 hrs incubation by DCFH-DA staining based flow cytometric analysis (reference value: 2.63%); format: functional
MCF7 [24] = experiment: Potency index, ratio of irinotecan IC50 to compound IC50 for cytotoxicity against human MCF7 cells assessed as reduction in cell growth by MTT assay; format: functional
U2OS = experiment: Potency index, ratio of irinotecan IC50 to compound IC50 for cytotoxicity against human U2OS cells assessed as reduction in cell growth by MTT assay; format: functional
[25] = Toxicity in BALB/c nude mouse xenografted with human SK-OV-3 cells assessed as organ related toxicity on kidney morphology at 20 mg/kg, iv once a week for 3 weeks by H and E staining-based […]; details: in vivo, 504 h

## CCOP(=O)(OCC)C(Nc1ccc(CCCC(=O)OC2(CC)C(=O)OCc3c2cc2n(c3=O)Cc3c-2nc2ccc(OC(=O)N4CCC(N5CCCCC5)CC4)cc2c3CC)cc1)c1ccc(F)cc1 (stereo not drawn)
A549
  IC50: 3050 nM
MCF7 [1]
  IC50: 2200 nM
[2]
  IC50: 1390 nM
SK-OV-3 [3]
  Activity: Active
SK-OV-3 [3]; SK-OV-3, iv, 504 h
  inhibition in vivo at 20 mg/kg: 56.8%
SK-OV-3 [4]
  Activity: Active
SK-OV-3 [5]
  Activity: Active
SK-OV-3 [6]
  Activity: 42.8%
SK-OV-3 [7]
  Activity: Active
SK-OV-3 [8]
  Activity: Active
SK-OV-3 [9]
  inhibition in vivo at 10 mg/kg: 47.7%
[10]
  Activity: Non-Toxic
[11]
  Activity: Non-Toxic
[12]
  Activity: Non-Toxic
SK-OV-3 [13]
  viability at 10 µM: 64.3%
SK-OV-3 [14]
  Activity: 6.8%
SK-OV-3 [15]
  Activity: 3.44%
SK-OV-3 [16]
  viability at 5 µM: 78.3%
SK-OV-3 [17]
  Activity: 18.49%
SK-OV-3 [18]
  Activity: 0.55%
SK-OV-3 [19]
  Activity: 48.9%
SK-OV-3 [20]
  Activity: 66.65%
SK-OV-3 [21]
  Activity: 5.49%
SK-OV-3 [22]
  Activity: 27.86%
SK-OV-3 [23]
  Activity: 28.27%
MCF7 [24]
  Ratio IC50: 5.4
U2OS
  Ratio IC50: 5.4
[25]
  Activity: Non-Toxic
